# Laboratory results published in ChEMBL document CHEMBL1145901, “A novel ergot alkaloid as a 5-HT(1A) inhibitor produced by Dicyma sp” (J Med Chem, 2003).
# What was measured:
# [1] = biological target: T1, 5-hydroxytryptamine receptor 2C (Homo sapiens, UniProt P28335); test: Binding affinity against 5-hydroxytryptamine 2C receptor human cloned receptors in HEK 293 cells using [3H]mesulergine as radioligand; format: cell-based, HEK293
# T1 sequence (P28335 whole entry): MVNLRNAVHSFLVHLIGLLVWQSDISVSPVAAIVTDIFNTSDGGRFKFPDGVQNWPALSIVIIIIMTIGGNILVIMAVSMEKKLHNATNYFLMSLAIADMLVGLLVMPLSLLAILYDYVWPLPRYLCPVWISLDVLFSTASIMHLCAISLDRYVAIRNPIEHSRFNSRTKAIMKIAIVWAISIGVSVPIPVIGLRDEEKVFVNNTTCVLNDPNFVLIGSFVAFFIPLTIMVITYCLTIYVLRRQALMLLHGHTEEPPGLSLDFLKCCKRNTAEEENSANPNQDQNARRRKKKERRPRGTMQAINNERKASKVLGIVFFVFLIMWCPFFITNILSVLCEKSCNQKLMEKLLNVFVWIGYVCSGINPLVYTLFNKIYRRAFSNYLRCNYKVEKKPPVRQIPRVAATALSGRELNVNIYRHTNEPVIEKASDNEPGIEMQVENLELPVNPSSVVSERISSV
# [2] = biological target: 5-hydroxytryptamine receptor 6 (Homo sapiens, UniProt P50406); test: Binding affinity against 5-hydroxytryptamine 6 human cloned receptors in HeLa cells using [3H]LSD as radioligand; format: cell-based
# [3] = biological target: T2, 5-hydroxytryptamine receptor 1B (Homo sapiens, UniProt P28222); test: Binding affinity against human 5-hydroxytryptamine 1B receptor cloned receptors in CHO cells using [3H]5-CT as radioligand; format: cell-based
# How it was run: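 Membranes from CHO cells expressing human 5-HT1B, in 50 mM Tris-HCl pH 7.4 with 0.1% ascorbate, 10 μM pargyline, 0.5 mM EDTA and 10 mM MgCl2. Compound in DMSO was preincubated 15 min at RT, then 10 nM stock [3H]-5-CT was added for 30-45 min at 37 °C. Filtration on PEI-treated GF/C, scintillation counting; 200 μM 5-HT (stock) defined nonspecific binding. Four-parameter IC50, Cheng-Prusoff Ki, mean of at least two determinations.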
# [4] = biological target: T3, 5-hydroxytryptamine receptor 1A (Homo sapiens, UniProt P08908); test: Binding affinity against 5-hydroxytryptamine 1A human cloned receptors in HEK293 cells; format: cell-based
# T3 sequence (P08908 whole entry): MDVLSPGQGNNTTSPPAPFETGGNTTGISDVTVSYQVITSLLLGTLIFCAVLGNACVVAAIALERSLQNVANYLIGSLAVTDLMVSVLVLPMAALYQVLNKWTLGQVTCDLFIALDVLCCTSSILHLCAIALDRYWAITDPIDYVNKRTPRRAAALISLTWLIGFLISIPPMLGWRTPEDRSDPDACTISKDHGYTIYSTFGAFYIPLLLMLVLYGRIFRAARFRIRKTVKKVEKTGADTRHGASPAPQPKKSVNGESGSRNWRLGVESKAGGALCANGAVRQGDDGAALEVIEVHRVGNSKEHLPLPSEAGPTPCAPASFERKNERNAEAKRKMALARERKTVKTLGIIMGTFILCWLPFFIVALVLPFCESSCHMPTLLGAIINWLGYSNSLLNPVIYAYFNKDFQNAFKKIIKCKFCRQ
# How it was run: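 Human 5-HT1A stably expressed in HEK 293 cells. Membranes were homogenised in ice-cold 50 mM Tris (pH 7.7 at 25 °C) and stored at -70 °C. Binding was measured as displacement of [3H]-8-OH-DPAT. IC50 came from a four-parameter logistic fit of cpm and was converted to Ki by Cheng-Prusoff. Values are the mean of at least two determinations.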
# [5] = biological target: 5-hydroxytryptamine receptor 7 (Homo sapiens, UniProt P34969); test: Binding affinity against 5-hydroxytryptamine 7 human receptors
# [6] = biological target: T4, 5-hydroxytryptamine receptor 2A (Homo sapiens, UniProt P28223); test: Binding affinity against 5-hydroxytryptamine 2A receptor human cloned receptors in HEK 293 cells using [3H]ketanserin as radioligand; format: cell-based, HEK293
# [7] = biological target: T2, 5-hydroxytryptamine receptor 1B; test: Binding affinity against human 5-hydroxytryptamine 1B receptor cloned receptors in CHO cells; format: cell-based
# How it was run: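 Human 5-HT1B-expressing CHO cell membranes were homogenized in ice-cold 50 mM Tris (pH 7.7) and stored at -70 °C. They were resuspended in 50 mM Tris-HCl pH 7.4 containing 0.1% ascorbate, 10 μM pargyline, 0.5 mM EDTA and 10 mM MgCl2. Compound in DMSO was preincubated with membranes for 15 min at RT. [3H]-5-CT (added from 10 nM) was then incubated 30-45 min at 37 °C. Samples were filtered and counted by scintillation. Nonspecific binding used 5-HT. IC50 came from a four-parameter fit; Ki by Cheng-Prusoff. Results are means of ≥2 determinations.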
# [8] = biological target: T3, 5-hydroxytryptamine receptor 1A; test: (§1) Binding affinity against human 5-hydroxytryptamine 1A receptors HEK 293 cell membranes using [35S]GTP gamma-S; format: functional, HEK293
# [9] = biological target: T5, 5-hydroxytryptamine receptor 1A (Homo sapiens) (UniProt P08908); test: as §1; format: functional; conditions: HEK293
# T5 sequence (whole entry): T3 sequence (P08908 whole entry)
# [10] = biological target: T5, 5-hydroxytryptamine receptor 1A (Homo sapiens); test: Intrinsic activity for human 5-hydroxytryptamine 1A receptors HEK 293 cell membranes using [35S]GTP gamma-S; format: functional; conditions: HEK293
# How it was run: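 Membranes from 10^6 HEK293 cells were preincubated with compound for 30 min at 30 °C in 20 mM HEPES pH 7.4 with 3 mM MgCl2, 100 mM NaCl, 10 μM GDP and 0.2 mM ascorbate. [35S]GTPγS (100 pM assay concentration) was then added for 30 min at 30 °C. Nonspecific binding used unlabeled GTPγS. Samples were filtered on GF/B and counted by scintillation. Intrinsic activity is relative to 5-HT; four to seven independent experiments.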
# [11] = biological target: T1, 5-hydroxytryptamine receptor 2C; test: Binding affinity against 5-hydroxytryptamine 2C receptor human cloned receptorswithouteffect in HEK 293 cells using [3H]mesulergine as radioligand; format: cell-based, HEK293
# How it was run: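 Filtration binding on membranes from cells stably expressing the human cloned receptor, homogenized in ice-cold 50 mM Tris (pH 7.7). Assay buffer was 50 mM Tris-HCl pH 7.4 with 0.1% ascorbic acid, 10 μM pargyline, 0.5 mM EDTA and 10 mM MgCl2. Compound in DMSO was preincubated 15 min at room temperature, then radioligand was added for 30-45 min at 37 °C. Read-out was scintillation counting. IC50 came from a four-parameter logistic fit and Ki from Cheng-Prusoff; values are the mean of at least two determinations.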
# D(2) dopamine receptor = D(2) dopamine receptor (Homo sapiens, UniProt P14416); test: Binding affinity against human Dopamine receptor D2 in CHO cells using [125I]iodosulpiride; format: cell-based
# [12] = biological target: T4, 5-hydroxytryptamine receptor 2A; test: Binding affinity against 5-hydroxytryptamine 2A receptor human cloned receptorswithouteffect in HEK 293 cells using [3H]ketanserin as radioligand; format: cell-based, HEK293
# [13] = biological target: T2, 5-hydroxytryptamine receptor 1B; test: Binding affinity against cloned human 5-hydroxytryptamine 1B receptor in CHO cells using [3H]5-CT as radioligand; format: cell-based
# [14] = biological target: T3, 5-hydroxytryptamine receptor 1A; test: Binding affinity against 5-hydroxytryptamine 1A human cloned receptors in HEK293 cells using [3H]8-OH-DPAT as radioligand; format: cell-based
# T2 sequence (P28222 whole entry): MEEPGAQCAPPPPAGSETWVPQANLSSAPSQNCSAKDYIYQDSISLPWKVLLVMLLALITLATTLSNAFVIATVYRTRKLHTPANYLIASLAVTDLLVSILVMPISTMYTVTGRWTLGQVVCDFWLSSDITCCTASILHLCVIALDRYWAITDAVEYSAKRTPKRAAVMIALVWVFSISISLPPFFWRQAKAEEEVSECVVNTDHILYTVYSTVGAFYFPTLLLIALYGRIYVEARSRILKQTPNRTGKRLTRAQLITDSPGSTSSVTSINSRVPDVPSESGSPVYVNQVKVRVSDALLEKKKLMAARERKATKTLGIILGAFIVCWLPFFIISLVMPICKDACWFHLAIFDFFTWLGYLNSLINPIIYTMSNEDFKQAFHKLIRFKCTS
# 5-hydroxytryptamine receptor 6, sequence (P50406 whole entry): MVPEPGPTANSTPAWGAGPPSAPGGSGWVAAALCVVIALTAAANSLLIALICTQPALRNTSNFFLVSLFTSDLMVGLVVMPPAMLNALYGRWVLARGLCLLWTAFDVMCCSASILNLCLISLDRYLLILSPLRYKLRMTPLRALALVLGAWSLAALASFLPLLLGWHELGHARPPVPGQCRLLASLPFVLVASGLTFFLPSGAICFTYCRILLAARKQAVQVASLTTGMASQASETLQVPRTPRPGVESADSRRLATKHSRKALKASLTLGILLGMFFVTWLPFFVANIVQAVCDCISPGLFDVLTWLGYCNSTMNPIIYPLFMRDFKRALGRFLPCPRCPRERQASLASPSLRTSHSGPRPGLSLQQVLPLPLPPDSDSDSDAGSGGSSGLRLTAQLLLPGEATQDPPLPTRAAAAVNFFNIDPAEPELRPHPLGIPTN
# T4 sequence (P28223 whole entry): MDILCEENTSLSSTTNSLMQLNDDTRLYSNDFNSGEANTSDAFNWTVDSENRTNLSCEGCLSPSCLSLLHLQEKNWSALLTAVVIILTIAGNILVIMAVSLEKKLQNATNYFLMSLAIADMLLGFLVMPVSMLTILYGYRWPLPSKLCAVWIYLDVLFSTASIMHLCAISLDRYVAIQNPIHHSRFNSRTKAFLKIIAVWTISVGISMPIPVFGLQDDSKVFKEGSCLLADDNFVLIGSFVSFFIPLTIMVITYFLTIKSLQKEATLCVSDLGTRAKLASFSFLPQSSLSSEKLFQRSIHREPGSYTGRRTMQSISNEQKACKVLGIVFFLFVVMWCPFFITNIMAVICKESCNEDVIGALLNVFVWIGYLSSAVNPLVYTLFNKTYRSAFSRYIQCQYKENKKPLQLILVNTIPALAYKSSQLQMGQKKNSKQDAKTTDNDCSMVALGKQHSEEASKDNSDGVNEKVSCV
# 5-hydroxytryptamine receptor 7, sequence (P34969 whole entry): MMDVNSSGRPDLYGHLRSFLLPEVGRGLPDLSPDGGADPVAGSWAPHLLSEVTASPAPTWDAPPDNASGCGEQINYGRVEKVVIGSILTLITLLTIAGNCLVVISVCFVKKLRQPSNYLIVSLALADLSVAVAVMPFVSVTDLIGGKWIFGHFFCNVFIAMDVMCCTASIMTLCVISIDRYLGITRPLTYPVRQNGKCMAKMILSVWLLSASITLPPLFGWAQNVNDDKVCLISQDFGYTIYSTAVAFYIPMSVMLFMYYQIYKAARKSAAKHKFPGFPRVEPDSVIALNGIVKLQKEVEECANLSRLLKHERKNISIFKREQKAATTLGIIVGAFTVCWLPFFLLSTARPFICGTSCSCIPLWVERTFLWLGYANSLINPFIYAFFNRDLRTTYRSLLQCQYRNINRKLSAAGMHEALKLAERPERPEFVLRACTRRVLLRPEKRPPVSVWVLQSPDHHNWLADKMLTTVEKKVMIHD
# D(2) dopamine receptor, sequence (P14416 whole entry): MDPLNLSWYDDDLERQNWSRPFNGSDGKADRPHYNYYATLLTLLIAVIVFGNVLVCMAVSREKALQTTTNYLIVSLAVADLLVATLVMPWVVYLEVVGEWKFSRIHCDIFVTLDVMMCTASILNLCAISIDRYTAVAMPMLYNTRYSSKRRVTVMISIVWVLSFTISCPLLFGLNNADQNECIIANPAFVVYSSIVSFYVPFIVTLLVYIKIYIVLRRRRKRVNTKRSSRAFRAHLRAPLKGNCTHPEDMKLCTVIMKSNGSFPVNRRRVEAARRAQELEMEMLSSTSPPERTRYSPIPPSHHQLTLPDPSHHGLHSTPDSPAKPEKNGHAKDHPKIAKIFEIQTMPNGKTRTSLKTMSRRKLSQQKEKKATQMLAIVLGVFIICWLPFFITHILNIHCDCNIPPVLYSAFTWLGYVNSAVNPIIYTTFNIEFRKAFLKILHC
SMILES,Ki [2],Ki [5],Ki [6],EC50 [8],Emax [9],Stimulation [9],Intrinsic activity [10],further results
NCCCC1(CCCN)CCc2cccc(O)c2C1,126 nM,3.16 nM,10000 nM,,,,,Ki [1]: 12600 nM; Ki [3]: 316 nM; Ki [4]: 2 nM
NCCc1c[nH]c2ccc(C(N)=O)cc12,1000 nM,,> 5010 nM,,,,,Ki [7]: 1.26 nM
CN1CCN(c2cc3c(cc2Cl)CCN3C(=O)Nc2ccc(-c3ccncc3)c3ccccc23)CC1,,,,19.1 nM,144,42%,0.33,
CC(C)C[C@H]1C(=O)N[C@@H](Cc2ccccc2)[C@]2(O)O[C@@](C)(NC(=O)[C@@H]3C=C4c5cccc6[nH]cc(c56)C[C@H]4N(C)C3)C(=O)N12,50.1 nM,6.31 nM,,2 nM,229,138,1.11,Ki [11]: 15.8 nM; Ki (D(2) dopamine receptor): 3.16 nM; Ki [12]: 15.8 nM; Ki [13]: 3.16 nM; Ki [14]: 0.0631 nM
NCCc1c[nH]c2ccc(O)cc12,,,,,,,1,
